A selection: hits, their analogues and other compounds. The true share with any hit is near 2.3%.
OXTR agonist – activates the human oxytocin receptor. activation, % at 3 µM. CHO-OTR cells, Fluo-8 calcium fluorescence; normalized: DMSO 0%, oxytocin 100%. hit rate 0.32% among 320,000;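 active = activation above the mean of all tested compounds plus 3 SD, cutoff set per screening run, cut at about 20% in these data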;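 also: peak over basal fluorescence ratio from a 100 s FLIPR kinetic read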
Target sequence (P30559 whole entry, looked up): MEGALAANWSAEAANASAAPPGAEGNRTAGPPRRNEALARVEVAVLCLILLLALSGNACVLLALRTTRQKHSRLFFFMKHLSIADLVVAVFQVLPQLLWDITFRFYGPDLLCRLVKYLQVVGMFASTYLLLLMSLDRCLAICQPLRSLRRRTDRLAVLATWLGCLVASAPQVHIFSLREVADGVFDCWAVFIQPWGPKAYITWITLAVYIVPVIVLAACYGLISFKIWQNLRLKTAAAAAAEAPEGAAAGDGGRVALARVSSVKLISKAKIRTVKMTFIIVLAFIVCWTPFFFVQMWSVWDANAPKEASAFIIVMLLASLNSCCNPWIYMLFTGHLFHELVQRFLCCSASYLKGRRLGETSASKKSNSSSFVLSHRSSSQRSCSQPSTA
TAAR1 ag – agonists of human TAAR1 | Q96RJ0 | CHO RD-HGA16 TAAR1, Fluo-8 calcium fluorescence; vehicle wells 0%, saturating PEA agonist 100% | activation, % at 3 µM | hit rate 0.99% among 360,000;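 active = activation above the mean activation of all test compounds in the run plus 3 SD, cut at about 38% in these data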
Target sequence (Q96RJ0 whole entry, looked up): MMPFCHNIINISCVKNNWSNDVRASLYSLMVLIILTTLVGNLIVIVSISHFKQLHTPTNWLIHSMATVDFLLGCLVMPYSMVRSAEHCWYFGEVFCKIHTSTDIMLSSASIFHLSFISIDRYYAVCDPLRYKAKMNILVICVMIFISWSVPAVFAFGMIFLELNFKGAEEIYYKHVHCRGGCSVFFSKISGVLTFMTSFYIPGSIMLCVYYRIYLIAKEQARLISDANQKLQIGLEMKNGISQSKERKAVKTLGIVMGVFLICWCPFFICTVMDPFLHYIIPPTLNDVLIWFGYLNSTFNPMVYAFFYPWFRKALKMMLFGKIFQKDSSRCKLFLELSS
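test system = CHO RD-HGA16 cells carrying human TAAR1 plus Gα16 | schedule = 17-24 h seeding, 75 min 37 °C dye, 30 min RT | compound dosing = 3 µM single concentration | control set = DMSO and PEA EC100 | replicates = n 1 | signal = Fluo-8 fluorescence, 5 s baseline then 140 s kinetic read | measure = percent activation vs PEA EC100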
OXTR potentiator – potentiates the human oxytocin receptor response. P30559. CHO-OTR cells, Fluo-8 calcium fluorescence, potentiator mode; 0% = oxytocin EC15, 100% = EC100. activation, % at 3 µM. hit rate 0.061% among 320,000. AID 2445;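 active = activation above that plate's cutoff, the mean activation of tested compounds plus 3 SD, cut at about 6.6% in these data, passing the limit was not always enough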
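Dosing: Single dose, 3.0 µM nominal final compound concentration | Material: Human OTR in CHO cells | Technique: Kinetic Fluo-8 calcium fluorescence | Benchmarks: EC15 oxytocin alone as 0%, 75 nM oxytocin as 100% | Probe or stimulus: Oxytocin at about EC15, sub-maximal agonist stimulus | Incubation: Compound 6 min at room temperature before oxytocin, 100 s read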
TAAR1 antagonist – antagonists of human TAAR1; AID 624466; inhibition, % at 3 µM; CHO RD-HGA16 TAAR1, Fluo-8 calcium fluorescence, antagonist; hit rate 1.5% among 360,000;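 active = inhibition above a per-plate cutoff, the mean inhibition of test compounds on that plate plus 3 SD, cut at about 49% in these data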
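test system = CHO RD-HGA16 cells bearing hTAAR1 | replication = singlicate | controls = DMSO-only wells and EC80 β-PEA-stimulated wells | reagent = EC80 β-phenethylamine stimulus | read-out basis = percent inhibition of PEA-evoked calcium signal, max/basal emission ratio | schedule = seeding 17-24 h prior, 75-min 37 °C, 30-min RT dye loading | signal = kinetic Fluo-8 calcium fluorescence measurement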
V1aR counter – V1a receptor agonism, counter-screen for OXTR agonists | CHO-V1R cells, Fluo-8 calcium fluorescence, agonist mode; 0% DMSO, 100% 3 nM vasopressin | activation, % at 3 µM | hit rate 0.25% among 320,000 | AID 2797;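 active = activation above the mean activation of all tested compounds plus 3 SD, per screening run, cut at about 20% in these data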;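 also: signal is peak over basal fluorescence ratio across a 100 second FLIPR read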
Of the large screens only hits and unclear results are named; the others gave an inactive call.

COC(=O)c1sc(-c2ccc(C(C)(C)C)cc2)cc1NC(=O)COCC(=O)O	TAAR1 antagonist 50
CC(C)C[C@H]1CN=C(Nc2ccccc2)N1CCC1CCCC1	none
O=C1N[C@H](Cc2ccccc2)COC(=O)[C@H](Cc2ccc(F)cc2)CC/C=C/C[C@@H]1CC(=O)N(CCO)Cc1ccccc1	TAAR1 ag 44, TAAR1 antagonist 64
NS(=O)(=O)c1ccc(Nc2nc(-c3cccc([N+](=O)[O-])c3)cs2)cc1	TAAR1 antagonist 55
Cc1ccc(C(=O)Nc2ccc(C(=O)N/N=C/c3ccc(C)o3)cc2)cc1	none
Cn1c(=O)c2cc(NC(=S)NC3CCCCC3)ccc2n1C/C=C/c1ccccc1	none (no result: OXTR agonist, OXTR potentiator, V1aR counter)
NC(c1csc(NC(=O)Nc2ccc(OC(F)(F)F)cc2)n1)C1CCCCC1 (stereo not drawn)	TAAR1 ag 47.4 (no result: OXTR agonist, OXTR potentiator, V1aR counter)
O=C(NCCCN1CCCC1=O)c1cc(-c2ccc(F)cc2)nc2ccccc12	none
CN(C)CCCN(C(=O)c1ccc(S(=O)(=O)N2CCOCC2)cc1)c1nc2ccc(F)cc2s1	none
O=C(N[C@H](Cc1ccccc1)C(=O)NC1CCCCC1)[C@H]1O[C@@H](n2ccc(=O)[nH]c2=O)[C@H](O)[C@@H]1O	none (no result: OXTR agonist, OXTR potentiator, V1aR counter)
O=[N+]([O-])c1ccccc1CCc1ccccc1[N+](=O)[O-]	TAAR1 antagonist 50 (no result: OXTR agonist, OXTR potentiator, V1aR counter)
CC(=O)OCC(=O)NCC1CCN(C(=O)C(=O)c2cc3ccccc3o2)CC1	none (no result: OXTR agonist, OXTR potentiator, V1aR counter)
COc1cc2c(c(OC)c1OC)C1(CCCCC1)CC2NC(=O)c1ccncc1 (stereo not drawn)	none (no result: OXTR agonist, OXTR potentiator, V1aR counter)
COc1ccc(C2/C=C\CN(S(=O)(=O)c3cccc4cccnc34)CC(=O)N2Cc2ccc(F)cc2)cc1 (stereo not drawn)	TAAR1 antagonist 50
CC1(C)C[C@H]2C3=CCC4[C@@]5(C)CC[C@H](O[C@@H]6O[C@H](C(=O)O)[C@@H](O)[C@H](O)[C@H]6O)[C@@](C)(CO)C5CC[C@@]4(C)[C@]3(C)C[C@H](O)[C@@]2(CO)[C@@H](O)[C@@H]1O (stereo partly drawn)	none
COc1cccc(-c2cnc3c(NC(C)=O)cc(-c4ccccc4OC)cn23)c1	TAAR1 antagonist 57.1 (no result: OXTR agonist, OXTR potentiator, V1aR counter)
CCN1C(=O)c2cccc3c(Cl)ccc(c23)C1=O	none
Cc1ccc(S(=O)(=O)N2CCCC(C(=O)Nc3cccnc3)C2)cc1 (stereo not drawn)	none
CCCCCCCC(=O)NNC(=O)CC(=O)Nc1ccccc1C(=O)O	none
C/C(CC(=O)N(C(C)C)C(C)C)=N\NC(=O)c1ccccc1Br	none
C[C@H](NC(=O)c1nc[nH]c1C(=O)N[C@@H](C)c1ccccc1)c1ccccc1	TAAR1 ag 42, TAAR1 antagonist 54
CC(C)[C@H](NC(=O)c1ccccc1)C(=O)N1CCC[C@H]1C(=O)NCc1ccccc1	none (no result: OXTR agonist, OXTR potentiator, V1aR counter)
CC(C)CCOc1ccc(Cl)cc1CN1CCOCC1	TAAR1 ag 39.4
CCCc1ccc(C(=O)CCC(=O)NNC(=O)c2ccncc2)cc1	none
Cc1[nH]c2ccccc2c1C(=O)C(=O)NCCc1c[nH]c2ccccc12	TAAR1 ag 45.3, TAAR1 antagonist 75.1
CN(C)CCNc1nc2sc3c(c2c(=O)n1CCc1ccccc1)CCCCC3	TAAR1 ag 39.9
COc1ccc(CN(C(=O)CSc2nnc(-c3c[nH]c4ccccc34)o2)c2ccc(F)cc2)cc1OC	TAAR1 antagonist 81.7
COc1ccc(/C=C2\CN(Cc3ccccc3)C/C(=C\c3ccc(OC)cc3OC)C2=O)c(OC)c1	TAAR1 antagonist 57.3
CN1C2CCC1/C(=C/c1cccn1C)C(=O)/C2=C\c1cccn1C	OXTR agonist 44.7, V1aR counter 44.9
COC(=O)c1c(-c2ccc(Br)cc2)csc1NC(=O)Cc1ccc(OC)c(OC)c1	none
CN(C)c1ccc2c3c(cccc13)C(=O)N(c1ccccc1)C2=O	none (no result: TAAR1 ag, TAAR1 antagonist)
CCOC(=O)c1sc(NC(=O)Nc2ccc(F)cc2)nc1C	TAAR1 antagonist 62
Cc1cc(C(=O)N/N=C/c2ccc(OC(=O)c3ccccc3Br)cc2)n[nH]1	TAAR1 antagonist 54
O=C(/C=C/c1cccs1)NC(=S)NNC(=O)Cc1cccs1	TAAR1 ag 67.5
CC(=O)n1c(-c2ccccc2)c(CO)c2ccccc21	none
COc1ccc(NC(=O)C2CCN(S(=O)(=O)c3cccc4nonc34)CC2)c(OC)c1	none
Nc1cccc(-c2cn(-c3cc4cc(C#CC5(O)CCCCC5)ccc4oc3=O)nn2)c1	TAAR1 antagonist 58
CCN1C(=O)/C(=C/c2ccc(N3CCCC3)cc2)NC1=S	OXTR agonist 110, TAAR1 ag 84, TAAR1 antagonist 82, V1aR counter 91
C=CCN1CCc2c(cc(O)c(O)c2Cl)C(c2ccccc2)C1 (stereo not drawn)	none
S=C(NCCc1ccccc1)N1CCN(C23CC4CC(CC(C4)C2)C3)CC1	TAAR1 ag 37.5
CC(=O)Nc1cccc(NC(=O)CSc2ncc(-c3ccc(Cl)cc3)n2Cc2ccco2)c1	TAAR1 antagonist 85
Cc1ccc(C(=O)OCc2cc3ccccc3[nH]c2=O)cc1	TAAR1 ag 42.2
O=C1N[C@@H](Cc2c[nH]c3ccccc23)COC(=O)[C@H](Cc2ccc(F)cc2)C/C=C\C[C@@H]1CC(=O)N(CCO)Cc1ccccc1	none
Cc1ccc(S(=O)(=O)N(CC(=O)Nc2ccccc2C(=O)O)c2ccccc2C)cc1	none
NS(=O)(=O)c1ccc(CCn2c(=S)[nH]c3ccccc3c2=O)cc1	TAAR1 ag 38, TAAR1 antagonist 61
Cc1ccc(C(=O)N2CCC3(CC2)Oc2ccc(Cl)cc2C(=O)C32CC(c3cccnc3)=NO2)s1 (stereo not drawn)	none
O=C1c2ccccc2-c2onc3ccc(NCc4ccco4)c1c23	OXTR agonist 58.4, V1aR counter 34.6 (no result: TAAR1 ag, TAAR1 antagonist)
CN(C)c1nc(OCCOC(=O)c2ccccc2)nc(N(C)C)n1	TAAR1 ag 38.6
CCc1sc(-c2c(C#N)c(N)nc3c2CCCCCC3)cc1[N+](=O)[O-]	TAAR1 ag 53
Cc1nnsc1NC(=O)OCc1ccccc1Cl	TAAR1 ag 41
Cc1ccc(SC(C)C(=O)Nc2ccc(S(=O)(=O)N3CCOCC3)cc2)cc1 (stereo not drawn)	TAAR1 ag 38.5
O=C(CCc1ccc(S(=O)(=O)N2CCOCC2)cc1)OCC(=O)c1ccccc1	none
N#CC1C(=O)c2ccccc2C1c1ccccc1 (stereo not drawn)	TAAR1 antagonist 66.7 (no result: OXTR agonist, OXTR potentiator, V1aR counter)
COc1ccccc1NC(=O)N(C)C[C@@H]1OCc2cn(nn2)CCCC(=O)N([C@H](C)CO)C[C@H]1C	none (no result: OXTR agonist, OXTR potentiator, V1aR counter)
COc1cccc(C#Cc2ccc3c(c2)O[C@@H](CN(C)C(=O)c2ccccn2)[C@@H](C)CN([C@H](C)CO)S3(=O)=O)c1	TAAR1 antagonist 49.5 (no result: OXTR agonist, OXTR potentiator, V1aR counter)
Cc1cccc(C)c1NC(=O)Nc1nc(CN(C)C)cs1	none (no result: OXTR agonist, OXTR potentiator, V1aR counter)
O=S(=O)(Nc1ccc(O)c2ccccc12)c1ccc(Br)cc1	none (no result: TAAR1 ag, TAAR1 antagonist)
NNC(=O)c1ccc(N2CCc3ccccc32)c([N+](=O)[O-])c1	TAAR1 antagonist 55
CCCCC/C=C\C/C=C\C/C=C\C/C=C\CCCC(=O)O	OXTR potentiator 9.6 (no result: TAAR1 ag, TAAR1 antagonist)
COc1ccc(OC2C(=O)N(Cc3ccc(F)cc3)C2c2ccc(OC)c(OC)c2)cc1 (stereo not drawn)	none

From PubChem BioAssay
